# Assay results published in ChEMBL document CHEMBL4270578, “Synthesis and cytotoxic studies of novel 5-phenylisatin derivatives and their anti-migration and anti-angiogenic evaluation” (Eur J Med Chem, 2018).
# Key:
# [1] = system: HepG2; test: Anti-migratory activity against human HepG2 cells after 24 hrs by DAPI staining-based transwell assay; assay type: functional, cell-based
# Method in brief: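 HepG2 cells in serum-free DMEM, 2 × 10^5 cells/well, placed in upper compartment of polycarbonate filter inserts; lower chamber DMEM + 10% FBS. Compound or DMSO added after 30 min; 24 h at 37 °C, 5% CO2. Filters methanol-fixed and DAPI-stained, non-migrated cells swabbed off. Migrated cells on the lower side counted in three random fields.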
# [2] = system: HepG2; test: Anti-migratory activity against human HepG2 cells at 100 nM after 48 hrs by wound-healing assay relative to control; assay type: functional
# Method in brief: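 HepG2 cells seeded at 2 × 10^5 cells/well in DMEM and grown 24 h. Monolayer scratched with a 10 μl pipette tip, then PBS-washed three times. Treated with DMSO or compound (10, 30, 100 nM) at 37 °C, 5% CO2, imaged by microscopy at 0–48 h. Migration distance measured; inhibition ratio calculated against DMSO control.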
# [3] = system: K562; test: Induction of apoptosis in human K562 cells assessed as viable cells at 30 nM after 48 hrs by Annexin V-FITC/propidium iodide staining-based flow cytometric analysis (reference value: 95.8%); assay type: functional; settings: K562, 48 h, read-out: Activity
# [4] = system: K562; test: Induction of apoptosis in human K562 cells assessed as early apoptotic cells at 300 nM after 48 hrs by Annexin V-FITC/propidium iodide staining-based flow cytometric analysis (reference value: 2.2%); assay type: functional
# [5] = system: K562; test: Induction of apoptosis in human K562 cells assessed as necrotic cells at 30 nM after 24 hrs by Annexin V-FITC/propidium iodide staining-based flow cytometric analysis (reference value: 0.1%); assay type: functional
# [6] = system: K562; test: Antiproliferative activity against human K562 cells after 48 hrs by MTT assay; assay type: functional, cell-based; settings: K562, 48 h
# Method in brief: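 MTT assay on K562 cells (RPMI-1640, 10% FBS) plated at 5 × 10^4 cells/ml for 2 h, then exposed to 10–100,000 nM compound for 48 h. MTT (5 mg/mL stock) added for 4 h before absorbance read. Viability normalized to DMSO controls (100%); IC50 from nonlinear regression, three independent assays.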
# [7] = system: K562; test: Induction of apoptosis in human K562 cells assessed as late apoptotic cells at 300 nM after 12 hrs by Annexin V-FITC/propidium iodide staining-based flow cytometric analysis (reference value: 2.1%); assay type: functional
# [8] = system: K562; test: Induction of apoptosis in human K562 cells assessed as early apoptotic cells at 30 nM after 12 hrs by Annexin V-FITC/propidium iodide staining-based flow cytometric analysis (reference value: 1.9%); assay type: functional
# [9] = system: K562; test: Induction of apoptosis in human K562 cells assessed as viable cells at 30 nM after 12 hrs by Annexin V-FITC/propidium iodide staining-based flow cytometric analysis (reference value: 95.8%); assay type: functional; settings: K562, 12 h, read-out: Activity
# [10] = system: K562; test: Induction of apoptosis in human K562 cells assessed as early apoptotic cells at 30 nM after 6 hrs by Annexin V-FITC/propidium iodide staining-based flow cytometric analysis (reference value: 1.9%); assay type: functional
# [11] = system: K562; test: Induction of apoptosis in human K562 cells assessed as early apoptotic cells at 30 nM after 24 hrs by Annexin V-FITC/propidium iodide staining-based flow cytometric analysis (reference value: 1.9%); assay type: functional
compound,measurement,setting,value
COc1ccc(CN2C(=O)C(=O)c3cc(-c4ccc(OC)cc4)ccc32)cc1,Activity,[1],Dose-dependent effect
same,Activity,[2],47.9%
same,viability at 0.03 µM,[3],55.6%
same,Activity,[4],85.2%
same,Activity,[5],0.4%
same,IC50,[6],30 nM
same,Activity,[7],5.9%
same,Activity,[8],3.1%
same,viability at 0.03 µM,[9],92.8%
same,Activity,[10],2.1%
same,Activity,[11],5.7%
